Assay outcomes deposited in PubChem BioAssay by Sanford-Burnham Center for Chemical Genomics.
These entries were drawn from the full list.
HKDC1 activator – HKDC1 (human) hexokinase activation; Q2TB90; recombinant HKDC1, G6PDH/diaphorase resazurin fluorescence; hits give low values; activity change, negative = activation, % at 20 µM; hit rate 0.056% among 340,000; AID 493187;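 active = activation of 40% or more at 20 µM, a change of -40% or lower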
Target sequence (Q2TB90 whole entry, looked up): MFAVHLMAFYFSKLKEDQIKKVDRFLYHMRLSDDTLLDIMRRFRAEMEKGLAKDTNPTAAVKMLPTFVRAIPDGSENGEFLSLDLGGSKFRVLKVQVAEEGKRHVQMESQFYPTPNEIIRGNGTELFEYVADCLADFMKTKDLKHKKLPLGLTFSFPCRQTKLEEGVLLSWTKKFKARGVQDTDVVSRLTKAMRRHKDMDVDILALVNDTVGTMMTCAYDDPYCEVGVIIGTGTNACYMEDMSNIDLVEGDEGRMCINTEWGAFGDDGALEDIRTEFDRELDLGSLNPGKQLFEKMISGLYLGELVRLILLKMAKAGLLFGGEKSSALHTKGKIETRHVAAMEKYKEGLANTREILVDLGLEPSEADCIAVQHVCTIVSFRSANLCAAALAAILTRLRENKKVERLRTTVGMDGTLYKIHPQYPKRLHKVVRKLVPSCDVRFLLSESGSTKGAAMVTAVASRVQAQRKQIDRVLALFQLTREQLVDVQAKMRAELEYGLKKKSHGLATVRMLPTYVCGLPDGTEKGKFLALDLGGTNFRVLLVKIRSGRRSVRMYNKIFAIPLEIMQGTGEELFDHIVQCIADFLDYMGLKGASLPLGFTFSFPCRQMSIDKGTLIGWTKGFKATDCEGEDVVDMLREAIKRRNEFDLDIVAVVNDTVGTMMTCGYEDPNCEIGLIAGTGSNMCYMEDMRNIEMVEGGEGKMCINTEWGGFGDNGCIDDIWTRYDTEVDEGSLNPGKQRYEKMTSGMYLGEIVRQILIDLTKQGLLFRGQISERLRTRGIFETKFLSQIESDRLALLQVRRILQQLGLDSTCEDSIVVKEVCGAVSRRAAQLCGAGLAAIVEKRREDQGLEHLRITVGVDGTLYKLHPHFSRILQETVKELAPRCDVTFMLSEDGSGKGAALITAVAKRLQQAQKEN
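Dosing: single compound dose of 20 µM, 1% DMSO final / Test system: in-house human HKDC1 enzyme, G6PDH and diaphorase coupling enzymes / Quantity: 5 µg/mL HKDC1 final / Incubation: enzyme reaction 90 min, room temperature, in dark / Buffer or medium: pH 8.0 Tris with MgCl2 / Detection: coupled resazurin-to-resorufin fluorescence, Ex 525/Em 613 nm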
* marks the source's active call; other numbers are inactive results.

SMILES | HKDC1 activator
CC1CCCN(C(=O)COC(=O)c2cc([N+](=O)[O-])ccc2N2CCOCC2)C1 (stereo unspecified) | 41
COc1cc(NS(=O)(=O)c2ccc(NC(=O)c3ccc(F)cc3)cc2)ncn1 | -59*
CC(=O)n1cc(N(C(=O)CCl)c2ccc(Cl)cc2)c2ccccc21 | 58
NC(=S)N=Nc1c(O)cc(O)c2[nH]c(=O)ccc12 | 35
CN(C)c1ccc(C=c2c3cc(O)ccc3n3c2cc(-c2ccccc2)[n+]3C)cc1 | 56
CC(C)(C)c1nnc(N/N=C/c2cc(Br)ccc2O)n(N)c1=O | -43*
Cc1cc2cc(CN(Cc3cccs3)S(=O)(=O)c3ccc4c(c3)OCCO4)c(=O)[nH]c2cc1C | -47*
O=C1OC(c2ccccc2)=N/C1=C/c1cccc(OC(=O)c2cccs2)c1 | 39
CC1=NNC(=O)/C1=C\c1cn(-c2ccccc2)nc1-c1ccc(Cl)cc1 | 37
CCC[n+]1c2ccccc2cc2ccccc21 | 37
Cc1cc2nnc(SCC(=O)Nc3cc(S(=O)(=O)N4CCOCC4)ccc3Cl)n2c2ccccc12 | 48
CCOC(=O)c1ccc(NC(=O)CSc2n[nH]c(-c3ccncc3)n2)cc1 | 40
C=CCn1nc([N+](=O)[O-])nc1Sc1cccc2cccnc12 | -47*
COc1ccccc1NC(=S)NN=C(C)c1ccccn1 | -41*
CCC(=O)OC1(C)C(=O)C2=COC(c3ccc(OC)cc3)=CC2=C(Br)C1=O (stereo unspecified) | 45
O=C(CSc1nc(-c2ccc(F)cc2)nc2c1Cc1ccccc1O2)Nc1ccc(C(=O)O)cc1 | 44
CCc1ccc(S(=O)(=O)/N=C2/C=C(Sc3ncn[nH]3)C(=O)c3ccccc32)cc1 | 71
O=C(CNC(=O)c1cccs1)N/N=C/c1ccc(O)cc1O | -46*
O=C(Nc1ccc2nc(-c3ccco3)c(-c3ccco3)nc2c1)N1CCN(c2ccccn2)CC1 | 57
C=CC(=O)N1C/C(=C/c2ccc(F)cc2)C(=O)/C(=C\c2ccc(F)cc2)C1 | 36
C[n+]1c(-c2ccccc2)cc2c(=Cc3ccccc3)c3ccccc3n21 | 42
O=C1C(=O)c2c(C(=O)c3ccccc3)coc2-c2ccccc21 | 51
CC(C)(C)N=C1NN=C(c2ccc(S(=O)(=O)N3CCCCC3)cc2)CS1 | -67*
O=C(O)c1cc(N2N=C(C(F)(F)F)/C(=C/C=C/c3ccco3)C2=O)ccc1Cl | 46
Nc1nc(-c2cccc(Br)c2)cs1 | -65*
SMILES | HKDC1 activator
Cc1ccc(S(=O)(=O)/N=C2\C=C(Nc3cccc(C(=O)O)c3)C(=O)c3ccccc32)c(C)c1 | 39
O=S(=O)(/N=C/c1c(O)ccc2ccccc12)c1ccccc1 | 44
COC1=CC(=O)c2c(ccc3ncnc(N)c23)C1=O | 87
O=C(NC(=S)NNC(=O)c1ccccc1O)c1ccco1 | -44*
CN(C)Cc1cc(O)c(CN(C)C)cc1O | 47
CC1(OC(=O)CCc2ccccc2)C(=O)C=C2C=C(c3ccc(C#N)cc3)N(Cc3ccccc3)C=C2C1=O (stereo unspecified) | 36
CCOc1ccc(CCNC(=O)c2ccc3c(=O)[nH]c4c(C(=O)NC(C)C)sc(=S)n4c3c2)cc1 | 41
COCc1cc(C2C(C(=O)c3ccco3)=C(O)C(=O)N2CCOCCO)ccc1O (stereo unspecified) | 35
O=C(Nc1ccc2nc(-c3ccco3)c(-c3ccco3)nc2c1)N1CCCCCC1 | 45
CCC(C)(C)NC(=O)C1CCC(CNS(=O)(=O)c2cccc3nsnc23)CC1 (stereo unspecified) | 51
CC(C)c1nc2oc3c(NCC4CCCO4)ncnc3c2c2c1COC(C)(C)C2 (stereo unspecified) | 40
Cc1ccc(C(=O)c2coc3c2C(=O)C(=O)c2ccccc2-3)cc1 | 57
CCc1nn2c(=O)cc(COc3ccc(/C=C4\C(=N)N5N=C(C)SC5=NC4=O)cc3)nc2s1 | 58
CCC1C/C(=C\c2cccnc2)C(=O)/C(=C/c2cccnc2)C1 (stereo unspecified) | 35
COc1ccc(OC(=O)N2C/C(=C/c3ccccc3)C(=O)/C(=C\c3ccccc3)C2)cc1 | 36
O=C(O)c1ccc(S(=O)(=O)/N=C2\C=C(Nc3ccccc3F)C(=O)c3ccccc32)cc1 | 81
O=C1/C(=C/Nc2cccc([N+](=O)[O-])c2)CCc2ccccc21 | 41
Cc1nc2c(O)c3c(c(O)c2nc1C)C1C=CC3CC1 | 82
CC(C)C(C(=O)O)N1C(=O)/C(=C/C=C/c2ccco2)SC1=S (stereo unspecified) | 51
Cc1cc2c(N)cccc2nn1 | 35
O=C(O)c1ccc(NC2=C(Cl)C(=O)c3ccccc3C2=O)cc1 | -131*
COc1ccccc1/C=C\C(=O)NCC(=O)N/N=C/c1ccc(O)cc1O | -41*
Oc1ccc(-c2cnns2)c(O)c1 | 45
COC(=O)CCC(=O)OC1(C)C(=O)C2=CN(CC3CC3)C(c3ccc(OC)cc3)=CC2=C(Br)C1=O (stereo unspecified) | 37
O=C(O)CSc1cc(NS(=O)(=O)c2ccc(Br)cc2)c2ccccc2c1O | 59
SMILES | HKDC1 activator
COc1ccccc1N(CC(=O)N/N=C/c1c(O)ccc2ccccc12)S(C)(=O)=O | -40*
CCOc1ccc(N)c(SSc2cc(OCC)ccc2N)c1 | -42*
S=C(NN=C(c1ccccc1)c1ccccn1)N(Cc1ccccn1)Cc1ccccn1 | -46*
CCCc1nc2oc3c(NCC4CCCO4)ncnc3c2c2c1COC(C)(C)C2 (stereo unspecified) | 35
CCOc1ccc2nc3cc(N=Nc4ccc(N)nc4N)ccc3c(N)c2c1 | 37
Cc1cc2cc(CCNC(=O)c3cccc([N+](=O)[O-])c3)c(=O)[nH]c2cc1C | 40
Cn1nccc1C(=O)N1CCN(c2cccc(Cl)c2)CC1 | 39
Cc1cccc2c(N=NC(=O)c3ccc(NS(=O)(=O)c4cccs4)cc3)c(O)[nH]c12 | 36
COc1ccc(-c2nc3c(C(=O)NCCN(C)C)cccc3c3ccccc23)cc1 | 39
O=C(CSc1nnc(CCCN2C(=O)c3cccc4cccc(c34)C2=O)n1-c1ccccc1)N1CCN(CCO)CC1 | 42
O=C(CNC(=O)c1ccc2c(c1)OCCO2)N/N=C/c1ccc(O)cc1O | -51*
O=C1NC(=S)N/C1=C/c1cc2c(cc1[N+](=O)[O-])OCO2 | -67*
COc1ccc(C(=O)/C=C/c2ccsc2)cc1CSCC(=O)O | 36
Cc1ccccc1/C=C/C(=O)c1ccc([N+](=O)[O-])o1 | 46
NC(=O)[C@H]1CC2(CC(c3cccc(NC(=O)[C@H]4CCC(=O)N4)c3)=NO2)CN1C(=O)c1ccccc1 (stereo partly specified) | 39
CC(C)C(=O)N(c1cc2sc(=O)oc2c2ccccc12)S(=O)(=O)c1cccs1 | 45
COc1ccc(CN2C(=O)c3cccnc3C2Nc2cc(Cl)ccc2OC)cc1 (stereo unspecified) | 52
COC1=C(OC)C(=O)C(Sc2ccc3ccccc3c2)=CC1=O | 71
COC(=O)c1cc(C)nc2c1C(=O)C(=O)C=C2N1CCOCC1 | 68
CC(=NNC(=S)SCc1ccccc1)c1ccccn1 | -47*
N#CC1(NC(=O)COC(=O)c2cc(O)c3ccccc3c2O)CCCCC1 | 50
O=C(C1=C(c2ccccc2)C(=O)c2ccccc2C1=O)c1ccccc1 | 58
